In ChEMBL document CHEMBL1155380, “Synthesis and characterization of a novel iNOS/Akt inhibitor Se,Se'-1,4-phenylenebis(1,2-ethanediyl)bisisoselenourea (PBISe)--against colon cancer” (Bioorg Med Chem Lett, 2010):
The source made the active and inactive calls. The calls are words filed in the database; no cut-off is given here.

What was measured:
[1] = test system: Cancer cell lines; assay: Inhibition of PI3K in human colon cancer cells assessed as decrease in AKT2 level at 2 to 6 uM by Western blot analysis; format: cell-based
[2] = test system: OVCAR-3; assay: Antitumor activity against human OVCAR-3 cells after 24 hrs by MTS assay; format: functional, cell-based; settings: OVCAR-3, 24 h
Summary of the method: (§1)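 Cells plated at 5×10^3 per well for 24 h, then treated with PBS vehicle or increasing concentrations (10–100 μM or 1–40 μM). Viable cells measured by MTS as percent of PBS control. IC50 from dose-response curves. Normal FF2441 fibroblasts run alongside. Lines grown in DMEM/10% FBS, except WM115 in Tu2% medium without calcium chloride, with 2% heat-treated FBS.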

[3] = test system: Cancer cell lines; assay: Inhibition of PI3K in human colon cancer cells assessed as decrease in pPRAS40 level at 2 to 6 uM by Western blot analysis; format: cell-based
Summary of the method: (§2)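 Lysates in HEPES pH 7.5/NaCl/EDTA/Triton X-100 buffer with phosphatase and protease inhibitors, cleared at ≥10,000×g for 10 min at 4°C. BCA-quantified, 30 μg per lane. SDS gel, PVDF transfer, probed for PRAS40, phospho-PRAS40, Akt3, phospho-Akt Ser473, p27, cleaved PARP, cyclin D1 and Erk. HRP secondaries, ECL detection.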

[4] = test system: Caco-2; assay: Selectivity ratio of IC50 for human Caco-2 cells to IC50 for human FF2441 cells
Summary of the method: (§3)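 Colon adenocarcinoma lines (Caco-2, HT-29, HCT-116, SW-480) were grown in Advanced DMEM with 10% heat-treated FBS and L-glutamine, or in RPMI-1640 with 10% FBS. They were exposed to PBS vehicle or graded compound (10–100 μM, or 1.6–50 μM) for 72 h, and viability was read by MTS. FF2441 normal fibroblasts were tested by a similar MTS procedure. IC50 was fitted from dose-response curves.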

[5] = test system: HT-1080; assay: Antitumor activity against human HT1080 cells after 24 hrs by MTS assay; format: functional, cell-based; settings: HT-1080, 24 h; summary of the method: as §1
[6] = test system: Cancer cell lines; assay: Inhibition of PI3K in human colon cancer cells assessed as increase in cleaved PARP level at 2 to 6 uM by Western blot analysis; format: cell-based; summary of the method: as §2
[7] = Selectivity ratio of IC50 for human HCT116 cells to IC50 for human FF2441 cells; format: ADME, cell-based, HCT-116; settings: HCT116 cells and FF2441 cells; summary of the method: as §3
[8] = test system: Cancer cell lines; assay: Inhibition of PI3K in human colon cancer cells assessed as decrease in pAKT level at 2 to 6 uM by Western blot analysis; format: cell-based; summary of the method: as §2
[9] = biological target: Nitric oxide synthase, inducible (Homo sapiens) (UniProt P35228); assay: Inhibition of iNOS in human Caco-2 cells assessed as reduction of total nitrite production at 2 uM after 72 hrs by colorimetric assay relative to control; format: cell-based
Summary of the method: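 Caco-2 cells (1×10^6) in Advanced DMEM/10% heat-treated FBS for 12 h, then conditioned in phenol-red-free DMEM/0.5% FBS. Treated 72 h in the same medium, PBS control. Supernatant cleared at 500×g, incubated 2 h with nitrate reductase and cofactors, then Griess reagents I and II. A540 read against a nitrate standard curve (5–35 μM). One-way ANOVA.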

[10] = test system: PC-3; assay: Antitumor activity against human PC3 cells after 24 hrs by MTS assay; format: functional, cell-based; settings: PC-3, 24 h; summary of the method: as §1
[11] = test system: Cancer cell lines; assay: Inhibition of PI3K in human colon cancer cells assessed as increase in p27 level at 2 to 6 uM by Western blot analysis; format: cell-based; summary of the method: as §2
[12] = test system: HT-29; assay: Antitumor activity against human HT-29 cells after 72 hrs by MTS assay; format: functional, cell-based; settings: HT-29, 72 h
Summary of the method: (§4)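 Colon adenocarcinoma cells (Advanced DMEM with 2 mM L-glutamine and 10% heat-treated FBS, or RPMI-1640 with 10% FBS) exposed to increasing concentrations (10–100 μM, or 1.6–50 μM) for 72 h. Viable cells quantified by MTS. IC50 from dose-response curves, at least three independent experiments.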

[13] = test system: MDA-MB-231; assay: Antitumor activity against human MDA-MB-231 cells after 24 hrs by MTS assay; format: functional, cell-based; settings: MDA-MB-231, 24 h; summary of the method: as §1
[14] = test system: A549; assay: Antitumor activity against human A549 cells after 24 hrs by MTS assay; format: functional, cell-based; settings: A549, 24 h; summary of the method: as §1
[15] = test system: WM-115; assay: Antitumor activity against human WM115 cells after 24 hrs by MTS assay; format: functional, cell-based; settings: WM-115, 24 h; summary of the method: as §1
[16] = test system: HT-29; assay: Selectivity ratio of IC50 for human HT-29 cells to IC50 for human FF2441 cells; summary of the method: as §3
[17] = test system: SW480; assay: Ratio of IC50 for human SW480 cells to IC50 for human FF2441 cells; summary of the method: as §3
[18] = test system: Cancer cell lines; assay: Inhibition of MAPK in human colon cancer cells assessed as decrease in pAKT level at 2 to 6 uM by Western blot analysis; format: cell-based
Summary of the method: (§5)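 They were cleared at ≥10,000×g for 10 min at 4°C and assayed by BCA; 30 μg per lane went on NuPAGE gels, then PVDF. Probes: phospho-Akt (Ser473), phospho-PRAS40, cleaved PARP and p27, with HRP secondaries and ECL detection.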

[19] = test system: HCT-116; assay: Antitumor activity against human HCT116 cells after 72 hrs by MTS assay; format: functional, cell-based; settings: HCT-116, 72 h; summary of the method: as §4
[20] = test system: Cancer cell lines; assay: Inhibition of MAPK in human colon cancer cells assessed as increase in p27 level at 2 to 6 uM by Western blot analysis; format: cell-based; summary of the method: as §5
[21] = test system: Cancer cell lines; assay: Inhibition of MAPK in human colon cancer cells assessed as decrease in pPRAS40 level at 2 to 6 uM by Western blot analysis; format: cell-based; summary of the method: as §5
[22] = test system: Caco-2; assay: Antitumor activity against human Caco-2 cells after 72 hrs by MTS assay; format: functional, cell-based; settings: Caco-2, 72 h
Summary of the method: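 Cells plated at 5×10^3 per well for 24 h, then exposed to PBS vehicle or increasing compound concentrations for 72 h. Viable cells were quantified by MTS and expressed as a percentage of the PBS-treated control. IC50 was fitted from dose-response curves, from at least three independent experiments, and reported with standard error.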

[23] = test system: Cancer cell lines; assay: Inhibition of MAPK in human colon cancer cells assessed as decrease in AKT2 level at 2 to 6 uM by Western blot analysis; format: cell-based
[24] = test system: Cancer cell lines; assay: Inhibition of MAPK in human colon cancer cells assessed as increase in cleaved PARP level at 2 to 6 uM by Western blot analysis; format: cell-based; summary of the method: as §5
[25] = test system: SW480; assay: Antitumor activity against human SW480 cells after 72 hrs by MTS assay; format: functional, cell-based; settings: SW480, 72 h; summary of the method: as §4

Sequence of Nitric oxide synthase, inducible (Homo sapiens) (P35228 whole entry): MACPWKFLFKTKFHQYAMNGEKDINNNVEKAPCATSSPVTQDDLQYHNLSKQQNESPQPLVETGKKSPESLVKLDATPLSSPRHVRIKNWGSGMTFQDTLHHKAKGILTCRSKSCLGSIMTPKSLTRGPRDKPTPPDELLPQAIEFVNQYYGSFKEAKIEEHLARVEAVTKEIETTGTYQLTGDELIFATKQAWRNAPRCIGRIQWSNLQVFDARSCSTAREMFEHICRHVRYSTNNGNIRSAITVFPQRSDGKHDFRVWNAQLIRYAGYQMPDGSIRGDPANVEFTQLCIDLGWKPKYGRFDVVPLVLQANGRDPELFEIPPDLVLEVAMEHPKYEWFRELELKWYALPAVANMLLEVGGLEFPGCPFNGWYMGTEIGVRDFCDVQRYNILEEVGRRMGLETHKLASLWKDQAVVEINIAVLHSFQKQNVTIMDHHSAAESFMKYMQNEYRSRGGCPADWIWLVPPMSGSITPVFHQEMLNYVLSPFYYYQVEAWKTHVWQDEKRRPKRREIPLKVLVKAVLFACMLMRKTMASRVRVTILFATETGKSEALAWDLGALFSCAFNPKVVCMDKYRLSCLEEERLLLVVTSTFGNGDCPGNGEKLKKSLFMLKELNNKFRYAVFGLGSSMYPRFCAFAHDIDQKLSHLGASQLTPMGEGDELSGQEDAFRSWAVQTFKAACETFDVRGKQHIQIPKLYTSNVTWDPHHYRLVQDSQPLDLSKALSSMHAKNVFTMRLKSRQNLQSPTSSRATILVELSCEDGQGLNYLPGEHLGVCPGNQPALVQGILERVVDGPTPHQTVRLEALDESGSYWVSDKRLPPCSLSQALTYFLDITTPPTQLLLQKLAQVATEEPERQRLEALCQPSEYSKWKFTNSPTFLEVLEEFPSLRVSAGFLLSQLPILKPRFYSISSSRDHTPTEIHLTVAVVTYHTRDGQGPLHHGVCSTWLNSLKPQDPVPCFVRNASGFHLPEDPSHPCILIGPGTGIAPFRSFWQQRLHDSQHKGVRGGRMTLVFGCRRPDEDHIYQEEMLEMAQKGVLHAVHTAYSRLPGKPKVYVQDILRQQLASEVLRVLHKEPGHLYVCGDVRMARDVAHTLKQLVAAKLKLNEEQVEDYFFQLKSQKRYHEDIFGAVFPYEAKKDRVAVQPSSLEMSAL

Br.N=C(N)[Se]CCc1ccc(CC[Se]C(=N)N)cc1
inhibition [1]: Active | IC50 [2]: 5.33 µM | inhibition [3]: Active | Ratio [4]: 2 | IC50 [5]: 3.22 µM | inhibition [6]: Active | selectivity ratio [7]: 2 | inhibition [8]: Active | inhibition [9]: 25% | IC50 [10]: 6.64 µM | inhibition [11]: Active | IC50 [12]: 3.84 µM | IC50 [13]: 6.03 µM | IC50 [14]: 4.17 µM | IC50 [15]: 9.7 µM | Ratio [16]: 2 | Ratio [17]: 2

Br.Br.N=C(N)SCCc1ccc(CCSC(=N)N)cc1
inhibition [18]: inactive | IC50 [2]: > 100 µM | IC50 [19]: > 100 µM | Ratio [4]: 2 | IC50 [5]: > 100 µM | inhibition [20]: inactive | inhibition [21]: inactive | selectivity ratio [7]: 2 | IC50 [22]: 59.4 µM | IC50 [10]: > 100 µM | IC50 [13]: > 100 µM | IC50 [14]: > 100 µM | IC50 [15]: > 100 µM | inhibition [23]: inactive | Ratio [17]: 2 | inhibition [24]: inactive

Br.N=C(N)[Se]CCc1ccccc1
IC50 [19]: > 100 µM | Ratio [4]: 2 | selectivity ratio [7]: 2 | Ratio [16]: 2 | Ratio [17]: 2 | IC50 [25]: > 100 µM

Br.N=C(N)SCCc1ccccc1 [PHENYLETHYLISOTHIOUREAHYDROBROMIDE]
IC50 [19]: > 100 µM | Ratio [4]: 2 | selectivity ratio [7]: 2 | IC50 [22]: > 100 µM | Ratio [16]: 2 | Ratio [17]: 2 | IC50 [25]: > 100 µM
